Measured values published in ChEMBL document CHEMBL3875165, “Novel broad-spectrum and long-acting parenteral cephalosporins having an acyl cyanamide moiety at the C-3 terminal: Synthesis and structure-activity relationships” (Eur J Med Chem, 2016).

How the values were obtained:
[1] = AUC (0 to infinity) in monkey at 20 mg/kg, iv administered as bolus dose by HPLC method; format: ADME, organism-based, Macaca mulatta; parameters: dose 20 mg/kg, time infinity, route intravenous; conditions: rhesus monkey, in vivo
How it was run: (§1)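 Three monkeys per group received a single iv bolus of 20 mg/kg (1 mL/kg). Plasma levels were measured by HPLC. AUC0-∞, CLtot and T1/2 came from a 2-compartment fit.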

[2] = Half life in monkey at 20 mg/kg, iv administered as bolus dose by HPLC method; format: ADME, organism-based, Macaca mulatta; conditions: rhesus monkey, in vivo; how it was run: as §1
[3] = Total clearance in monkey at 20 mg/kg, iv administered as bolus dose by HPLC method; format: ADME, organism-based, Macaca mulatta; conditions: rhesus monkey, in vivo; how it was run: as §1
[4] = Protein binding in ICR mouse plasma after 30 mins by ultra-filtration method; format: ADME, cell-free; conditions: read-out: PPB (converted)
How it was run: (§2)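 Mouse or monkey plasma was adjusted to pH 7 with CO2 and spiked with compound to a final 10 µg/ml. It was incubated 30 min at 37 °C, then ultrafiltered by centrifugation at 3200 rpm for 30 min at 25 °C. Free drug in the filtrate was measured by bioassay to give the bound fraction.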

[5] = Protein binding in cynomolgus monkey plasma after 30 mins by ultra-filtration method; format: ADME, cell-free, Macaca fascicularis; conditions: read-out: PPB (converted); how it was run: as §2
Staphylococcus aureus = test: Antibacterial activity against Staphylococcus aureus SMITH after 20 hrs by agar dilution method; format: functional
How it was run: (§3)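 Agar dilution MIC on Sensitivity Disk Agar-N with 2-fold serial drug dilutions. Overnight Mueller Hinton broth cultures were diluted to about 10^6 CFU/mL, and 1 µL spots were applied. Plates were incubated 20 h at 37 °C before scoring.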

Streptococcus pneumoniae [6] = test: Antibacterial activity against penicillin-resistant Streptococcus pneumoniae SR16675 after 20 hrs by agar dilution method; format: functional; conditions: SR16675, 20 h
How it was run: (§4)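 Agar dilution on Sensitivity Disk Agar-N. Overnight Mueller Hinton broth cultures were diluted to about 10^6 CFU/mL, and 1 µL spots were placed on agar plates holding 2-fold serial dilutions of antibiotic. Plates were incubated 20 h at 37 °C and then MICs were scored.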

Streptococcus pneumoniae [7] = test: Antibacterial activity against penicillin-resistant Streptococcus pneumoniae SR16750 after 20 hrs by agar dilution method; format: functional; conditions: SR16750, 20 h; how it was run: as §4
Haemophilus influenzae [8] = test: Antibacterial activity against beta-lactamase non-producing penicillin-resistant Haemophilus influenzae SR11435 after 20 hrs by agar dilution method; format: functional; conditions: SR11435, 20 h; how it was run: as §4
Haemophilus influenzae [9] = test: Antibacterial activity against beta-lactamase non-producing penicillin-resistant Haemophilus influenzae SR24106 after 20 hrs by agar dilution method; format: functional; conditions: SR24106, 20 h; how it was run: as §4
Moraxella catarrhalis = test: Antibacterial activity against Moraxella catarrhalis SR24290 after 20 hrs by agar dilution method; format: functional; conditions: SR24290, 20 h; how it was run: as §3
Escherichia coli = test: Antibacterial activity against Escherichia coli NIHJ JC-2 after 20 hrs by agar dilution method; format: functional; conditions: NIHJ JC-2, 20 h; how it was run: as §3
[10] = Half life in mouse at 20 mg/kg, iv administered as bolus dose by band-culture bioassay; conditions: in vivo
[11] = Total clearance in mouse at 20 mg/kg, iv administered as bolus dose by band-culture bioassay; conditions: in vivo
[12] = AUC (0 to infinity) in mouse at 20 mg/kg, iv administered as bolus dose by band-culture bioassay; conditions: in vivo

Compound	AUC [1]	half-life [2]	clearance [3]	fraction unbound at 0.5 h [4]	fraction unbound at 0.5 h [5]	MIC (Staphylococcus aureus)	MIC (Streptococcus pneumoniae [6])	MIC (Streptococcus pneumoniae [7])	MIC (Haemophilus influenzae [8])	MIC (Haemophilus influenzae [9])	MIC (Moraxella catarrhalis)	MIC (Escherichia coli)	half-life [10]	clearance [11]	AUC(0-inf) [12]
CCO/N=C(\C(=O)N[C@@H]1C(=O)N2C(C(=O)[O-])=C(/C=C/C[n+]3ccc(-n4ccc(/C([O-])=N/C#N)n4)cc3)CS[C@H]12)c1csc(N)n1.[Na+]	32100 ng·h/mL	2.8 h	0.54 mL/min/kg	0.86	0.14	0.5 µg/mL	0.25 µg/mL	0.5 µg/mL	0.063 µg/mL	0.125 µg/mL	2 µg/mL	0.125 µg/mL	0.87 h	19.8 mL/min/kg	16800 ng·h/mL
CCO/N=C(\C(=O)N[C@@H]1C(=O)N2C(C(=O)[O-])=C(/C=C/C[n+]3ccc(-c4cc(/C([O-])=N/C#N)on4)cc3)CS[C@H]12)c1csc(N)n1.[Na+]	59800 ng·h/mL	5.14 h	0.29 mL/min/kg	0.78	0.06	0.5 µg/mL	0.25 µg/mL	0.25 µg/mL	0.063 µg/mL	0.125 µg/mL	0.5 µg/mL	0.125 µg/mL	0.85 h	22.6 mL/min/kg	14800 ng·h/mL
CCO/N=C(\C(=O)N[C@@H]1C(=O)N2C(C(=O)[O-])=C(/C=C/C[n+]3cccc4[nH]c(/C([O-])=N/C#N)cc43)CS[C@H]12)c1csc(N)n1.[Na+]	9800 ng·h/mL	2.03 h	1.74 mL/min/kg	0.64	0.4	0.5 µg/mL	0.25 µg/mL	0.5 µg/mL	0.031 µg/mL	0.125 µg/mL	1 µg/mL	0.125 µg/mL	0.73 h	14.1 mL/min/kg	23600 ng·h/mL
CCO/N=C(\C(=O)N[C@@H]1C(=O)N2C(C(=O)[O-])=C(/C=C/C[n+]3ccc(-c4cc(/C([O-])=N/C#N)n(C)n4)cc3)CS[C@H]12)c1csc(N)n1.[Na+]	21800 ng·h/mL	2.96 h	0.81 mL/min/kg	0.59	0.41	0.5 µg/mL	0.125 µg/mL	0.5 µg/mL	0.063 µg/mL	0.25 µg/mL	8 µg/mL	0.25 µg/mL	0.82 h	13.2 mL/min/kg	21300 ng·h/mL
CCO/N=C(\C(=O)N[C@@H]1C(=O)N2C(C(=O)[O-])=C(/C=C/C[n+]3ccc(-c4cc(/C([O-])=N/C#N)[nH]n4)cc3)CS[C@H]12)c1csc(N)n1.[Na+]	35400 ng·h/mL	4.43 h	0.48 mL/min/kg	0.75	0.27	0.25 µg/mL	0.125 µg/mL	0.25 µg/mL	0.063 µg/mL	0.125 µg/mL	2 µg/mL	0.125 µg/mL	1.03 h	19.2 mL/min/kg	17400 ng·h/mL
CCO/N=C(\C(=O)N[C@@H]1C(=O)N2C(C(=O)[O-])=C(/C=C/C[n+]3ccc4sc(/C([O-])=N/C#N)nc4c3)CS[C@H]12)c1csc(N)n1.[Na+]	24500 ng·h/mL	2.86 h	0.68 mL/min/kg	0.59	0.16	0.5 µg/mL	0.125 µg/mL	0.25 µg/mL	0.063 µg/mL	0.063 µg/mL	0.5 µg/mL	0.25 µg/mL	0.7 h	14 mL/min/kg	23700 ng·h/mL
CCO/N=C(\C(=O)N[C@@H]1C(=O)N2C(C(=O)[O-])=C(/C=C/C[n+]3ccc4[nH]c(/C([O-])=N/C#N)cc4c3)CS[C@H]12)c1csc(N)n1.[Na+]	20900 ng·h/mL	3.35 h	0.8 mL/min/kg	0.73	0.33	0.5 µg/mL	0.25 µg/mL	0.5 µg/mL	0.063 µg/mL	0.125 µg/mL	4 µg/mL	0.25 µg/mL	0.63 h	10.9 mL/min/kg	30400 ng·h/mL
